Assay results: ChEMBL document CHEMBL1150675, “Chemical constituents of Calophyllum brasiliense. 2. Structure of three new coumarins and cancer chemopreventive activity of 4-substituted coumarins” (J Nat Prod, 2003)

Columns and labels:
Raji [1] = assay: Inhibition of TPA-induced EBV-early antigen activation in human Raji cells assessed as early antigen activation at 0.32 nmol after 48 hrs relative to control; type: cell-based; parameters: scale not given: the % may be the effect or the level left; settings: human gammaherpesvirus 4
Procedure, shortened: (§1)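 Raji cells at 10^6 cells/mL are harvested and induced in RPMI 1640/10% FCS with 4 mM n-butyric acid and 32 pmol TPA (20 ng/mL). Compound is added in DMSO at 32, 16, 3.2 or 0.32 nmol (mol ratio to TPA). After 48 h at 37 °C, EA-positive cells are counted blind (≥500 cells) as % versus TPA-only control ± SD. IC50 is the mol ratio to TPA giving 50% inhibition.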

[2] = Cytotoxicity against human Raji cells assessed as cell viability at 16 nmol after 48 hrs by trypan blue staining; type: cell-based; settings: read-out: Activity
Procedure, shortened: (§2)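 Raji cells grown to 106 cells/mL, pelleted and resuspended in RPMI 1640 with 10% FCS plus 4 mM n-butyric acid and 32 pmol TPA (20 ng/mL in DMSO), with test compound in DMSO (32, 16, 3.2 or 0.32 nmol; 1000–10 mol ratio/TPA). Viability counted after 48 h at 37 °C by hemocytometer with Trypan Blue; at least 60% survival required.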

Raji [3] = assay: Inhibition of TPA-induced EBV-early antigen activation in human Raji cells assessed as early antigen activation at 16 nmol after 48 hrs relative to control; type: cell-based; parameters: scale not given: the % may be the effect or the level left; settings: human gammaherpesvirus 4; procedure, shortened: as §1
Raji [4] = assay: Inhibition of TPA-induced EBV-early antigen activation in human Raji cells assessed as early antigen activation at 3.2 nmol after 48 hrs relative to control; type: cell-based; parameters: scale not given: the % may be the effect or the level left; settings: human gammaherpesvirus 4; procedure, shortened: as §1
[5] = Cytotoxicity against human Raji cells assessed as cell viability at 0.32 nmol after 48 hrs by trypan blue staining; type: cell-based; settings: read-out: Activity; procedure, shortened: as §2
[6] = Cytotoxicity against human Raji cells assessed as cell viability at 32 nmol after 48 hrs by trypan blue staining; type: cell-based; settings: read-out: Activity; procedure, shortened: as §2
[7] = Inhibition of TPA-induced EBV-early antigen activation in human Raji cells assessed as early antigen activation after 48 hrs relative to control; type: cell-based, human gammaherpesvirus 4; procedure, shortened: as §1
Raji [8] = assay: Inhibition of TPA-induced EBV-early antigen activation in human Raji cells assessed as early antigen activation at 32 nmol after 48 hrs relative to control; type: cell-based; parameters: scale not given: the % may be the effect or the level left; settings: human gammaherpesvirus 4; procedure, shortened: as §1
[9] = Cytotoxicity against human Raji cells assessed as cell viability at 3.2 nmol after 48 hrs by trypan blue staining; type: cell-based; settings: read-out: Activity; procedure, shortened: as §2

For CC1(C)C=Cc2c(O)c(C(=O)c3ccccc3)c3oc(=O)cc(-c4ccccc4)c3c2O1 [CALANONE], the Activity (Raji [1]) was 93.3%, the viability at 48 h, 16 nmol [2] was over 80% and the Activity (Raji [3]) was 32.3%. The Activity (Raji [4]) was 73.1%, the viability at 48 h, 0.32 nmol [5] was over 80% and the viability at 48 h, 32 nmol [6] was 70%. The IC50 [7] was 347 molar ratio, the Activity (Raji [8]) was 0% and the viability at 48 h, 3.2 nmol [9] was over 80%.
CC1=C(/C=C/C(C)=C/C=C/C(C)=C/C=C/C=C(C)/C=C/C=C(C)/C=C/C2=C(C)CCCC2(C)C)C(C)(C)CCC1 [BETA CAROTENE] showed an Activity (Raji [1]) of 100%, an IC50 [7] of 400 molar ratio and an Activity (Raji [8]) of 9.1%.
In the case of CCCc1cc(=O)oc2c3c(c4c(c12)OC(C)(C)C=C4)O[C@H](C)[C@H](C)[C@@H]3O [CALANOLIDE C], the Activity (Raji [1]) is reported as 94.3%, the viability at 48 h, 16 nmol [2] is reported as over 80% and the Activity (Raji [3]) is reported as 35.1%. It also gave an Activity (Raji [4]) of 74%, a viability at 48 h, 0.32 nmol [5] of over 80% and a viability at 48 h, 32 nmol [6] of 70%. It also gave an IC50 [7] of 351 molar ratio, an Activity (Raji [8]) of 0% and a viability at 48 h, 3.2 nmol [9] of over 80%.
In the case of CCCc1cc(=O)oc2c(C(=O)C(C)CC)c(O)c(CC=C(C)C)c(O)c12 (stereo not given), the Activity (Raji [1]) is reported as 84.2%, the viability at 48 h, 16 nmol [2] is reported as over 80% and the Activity (Raji [3]) is reported as 13.7%. For the same molecule, the Activity (Raji [4]) was 50.6%, the viability at 48 h, 0.32 nmol [5] was over 80% and the viability at 48 h, 32 nmol [6] was 60%. The IC50 [7] was 170 molar ratio, the Activity (Raji [8]) was 0% and the viability at 48 h, 3.2 nmol [9] was over 80%.
Molecule CCCc1cc(=O)oc2c(C(=O)c3ccccc3)c(O)c3c(c12)OC(C)(C)C=C3 [BRASIMARIN A] has an Activity (Raji [1]) of 93.8%, a viability at 48 h, 16 nmol [2] of over 80% and an Activity (Raji [3]) of 33.3%. For the same molecule, the Activity (Raji [4]) was 72.1%, the viability at 48 h, 0.32 nmol [5] was over 80% and the viability at 48 h, 32 nmol [6] was 70%. For the same molecule, the IC50 [7] was 349 molar ratio, the Activity (Raji [8]) was 0% and the viability at 48 h, 3.2 nmol [9] was over 80%.
With CCC(C)C(=O)c1c(O)c2c(c3c(-c4ccccc4)cc(=O)oc13)OC(C(C)(C)O)C2 (stereo not given) [BRASIMARIN B] the Activity (Raji [1]) was 92.5%, the viability at 48 h, 16 nmol [2] was over 80% and the Activity (Raji [3]) was 32.6%. It also gave an Activity (Raji [4]) of 71.6%, a viability at 48 h, 0.32 nmol [5] of over 80% and a viability at 48 h, 32 nmol [6] of 70%. The IC50 [7] was 342 molar ratio, the Activity (Raji [8]) was 0% and the viability at 48 h, 3.2 nmol [9] was over 80%.
With CCCc1cc(=O)oc2c3c(c4c(c12)OC(C)(C)C=C4)O[C@H](C)[C@@H](C)[C@@H]3O [CALANOLIDE A] the Activity (Raji [1]) was 92.5%, the viability at 48 h, 16 nmol [2] was over 80% and the Activity (Raji [3]) was 27.7%. For the same molecule, the Activity (Raji [4]) was 66.6%, the viability at 48 h, 0.32 nmol [5] was over 80% and the viability at 48 h, 32 nmol [6] was 60%. For the same molecule, the IC50 [7] was 290 molar ratio, the Activity (Raji [8]) was 0% and the viability at 48 h, 3.2 nmol [9] was over 80%.
C/C=C(\C)C(=O)c1c(OC)c2c(c3c(CCC)cc(=O)oc13)OC(C)(C)C=C2 gave an Activity (Raji [1]) of 90.8%, a viability at 48 h, 16 nmol [2] of over 80% and an Activity (Raji [3]) of 19.5%. It also gave an Activity (Raji [4]) of 62.5%, a viability at 48 h, 0.32 nmol [5] of over 80% and a viability at 48 h, 32 nmol [6] of 60%. For the same molecule, the IC50 [7] was 268 molar ratio, the Activity (Raji [8]) was 0% and the viability at 48 h, 3.2 nmol [9] was over 80%.
For CC(C)=CCc1c2c(c3oc(=O)cc(-c4ccccc4)c3c1O)C(=O)[C@H](C)[C@@H](C)O2 [BRASIMARIN C], the Activity (Raji [1]) was 93.8%, the viability at 48 h, 16 nmol [2] was over 80% and the Activity (Raji [3]) was 33.3%. For the same molecule, the Activity (Raji [4]) was 70.2%, the viability at 48 h, 0.32 nmol [5] was over 80% and the viability at 48 h, 32 nmol [6] was 70%. For the same molecule, the IC50 [7] was 348 molar ratio, the Activity (Raji [8]) was 0% and the viability at 48 h, 3.2 nmol [9] was over 80%.
